Experimental data gathered from unrelated publications.
Protocols differ between the studies behind these lines.

Structure (SMILES)	tested on	assay	setting	measurement	result
c1ccc(Oc2ccc(Nc3c4c(nc5ccccc35)CCC4)cc2)cc1	Leishmania donovani	parasite growth	40 µM, intracellular, amastigote	inhibition	96%
O=c1cc(CSc2ccc(N=Cc3ccc(O)cc3)cc2)occ1O		ABTS scavenging, absorbance		IC50	20.3 µM
N.N.[Cl][Pt][Cl]	WSU-NHL	cell growth or viability, ATP luminescence	10 µM, 72 h	inhibition	100%
N#C[Se]CCCCOc1ccc2c(-c3ccccc3)cc(=O)oc2c1	A549	cell growth or viability, SRB		GI50	29 µM
O=C(Nc1ccc(Cl)cc1)Nc1cccc(-c2cn(Cc3ccc(Br)cc3)nn2)c1	A549	cell growth or viability, CCK-8	50 µM, 72 h	viability	123%
CC(C)C[C@H](NC(=O)[C@H](CCCCN)NC(=O)[C@H](CC(C)C)NC(=O)[C@H](Cc1ccccc1)NC(=O)[C@H](CC(C)C)NC(=O)[C@H](CCCCN)NC(=O)[C@H](CCCCN)NC(=O)[C@H](CC(C)C)NC(=O)[C@H](CC(C)C)NC(=O)[C@H](CCCCN)NC(=O)[C@@H](N)CCCNC(=N)N)C(=O)N[C@@H](CCCCN)C(=O)N[C@@H](CCCCN)C(N)=O	A549	cell growth or viability, MTT	24 h	IC50	164 µM
O=c1cc(CSc2ccc(N=Cc3ccccc3[N+](=O)[O-])cc2)occ1O		ABTS scavenging, absorbance		IC50	42.6 µM
CCOc1ccc(Nc2c3c(nc4ccccc24)CCC3)cc1	Leishmania donovani	parasite growth	33.33 µM, promastigote	inhibition	81%
CC[C@H](C)[C@H](NC(=O)[C@H](CCCNC(=N)N)NC(=O)[C@H](CC(C)C)NC(=O)[C@@H](N)CCCNC(=N)N)C(=O)N[C@@H](CCC(N)=O)C(=O)N[C@@H](CCCNC(=N)N)C(=O)N[C@@H](CCCNC(=N)N)C(=O)N[C@@H](CCCNC(=N)N)C(=O)N[C@@H](Cc1ccccc1)C(=O)N[C@@H](CCCNC(=N)N)C(=O)N[C@@H](CCCCN)C(=O)N[C@@H](CCCCN)C(=O)NCC(N)=O	A549	cell growth or viability, MTT	24 h	IC50	> 500 µM
Cc1c(Cl)c(=O)oc2cc(OCCCC[Se]C#N)ccc12	A549	cell growth or viability, SRB		GI50	12 µM
O=c1cc(CSc2ccc(N=Cc3ccccc3)cc2)occ1O		ABTS scavenging, absorbance		IC50	0.04 µM
CC(C)C[C@H](NC(=O)[C@H](CCCCN)NC(=O)[C@H](Cc1c[nH]c2ccccc12)NC(=O)[C@H](CCCCN)NC(=O)[C@H](CCCCN)NC(=O)[C@H](CC(C)C)NC(=O)[C@H](Cc1ccccc1)NC(=O)[C@H](CCCCN)NC(=O)[C@H](CCC(=O)O)NC(=O)[C@H](CC(C)C)NC(=O)[C@H](CC(C)C)NC(=O)[C@H](CCCCN)NC(=O)[C@@H](N)CCCNC(=N)N)C(N)=O	A549	cell growth or viability, MTT	24 h	IC50	76 µM
